Experimental data published in ChEMBL document CHEMBL4477184, “Pelianthinarubins A and B, Red Pyrroloquinoline Alkaloids from the Fruiting Bodies of the Mushroom Mycena pelianthina” (J Nat Prod, 2016).
Calls of active or inactive are those of the source.

How the values were obtained:
Format in all cases: functional, organism-based
Lepidium sativum = test: Herbicidal activity against Lepidium sativum
Escherichia coli = test: Antibacterial activity against Escherichia coli after 24 hrs by plate diffusion assay
Procedure, shortened: (§1)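 Paper discs (6 mm diameter, 0.5 mm thick) were loaded with 0.1 or 0.5 mg of sample dissolved in distilled water and dried under sterile conditions. The discs were then placed on agar plates inoculated with the test bacterium and incubated at 37 °C for 24 h.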

Bacillus subtilis = test: Antibacterial activity against Bacillus subtilis after 24 hrs by plate diffusion assay; procedure, shortened: as §1
Folsomia candida = test: Insecticidal activity against Folsomia candida
Brevibacillus brevis = test: Antibacterial activity against Bacillus brevis after 24 hrs by plate diffusion assay; procedure, shortened: as §1
Cladosporium cucumerinum = test: Antifungal activity against Cladosporium cucumerinum after 48 hrs by plate diffusion assay
Procedure, shortened: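 Disc diffusion assay. Paper discs (6 mm) were loaded with 0.1 or 0.5 mg of sample from distilled water and dried under sterile conditions. The discs were laid on agar plates inoculated with Cladosporium cucumerinum, and the plates were incubated at 18 °C for 48 h.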

Measured: Activity

C[N+](C)(C)[C@H](C(=O)O)[C@H](O)c1cn([C@@H]2CCN3C4=C2C(=O)C(=O)c2[nH]cc(c24)C[C@H]3C(=O)O)cn1
inactive: all assays above

C[N+](C)(C)[C@@H](Cc1cn([C@@H]2CCN3C4=C2C(=O)C(=O)c2[nH]cc(c24)C[C@H]3C(=O)O)cn1)C(=O)O
inactive: all assays above
